According to ChEMBL document CHEMBL6078712, “Triterpenoid phthalimides as selective anti-cancer agents targeting mitochondrial apoptosis” (Eur J Med Chem, 2025):
pIC50: −log10 of the molar value.

Key:
[1] = Cytotoxicity against human K562-Tax cells assessed as inhibition of cell growth incubated for 72 hrs by MTS assay; type: functional, cell-based
Outline: (§1)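 MTS assay on eight human cancer lines and two non-tumour fibroblast lines. IC50 is the concentration that inhibits cell growth by 50 %. SD typically up to 15 % of the mean.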

HCT-116 = experiment: Cytotoxicity against human HCT-116 cells assessed as inhibition of cell growth incubated for 72 hrs by MTS assay; type: functional, cell-based; conditions: HCT-116, 72 h; outline: as §1
A549 = experiment: Cytotoxicity against human A549 cells assessed as inhibition of cell growth incubated for 72 hrs by MTS assay; type: functional, cell-based; conditions: A549, 72 h; outline: as §1
[2] = Cytotoxicity against human BJ cells assessed as inhibition of cell growth incubated for 72 hrs by MTS assay; type: toxicity, cell-based; outline: as §1
CEM-DNR = experiment: Cytotoxicity against human CEM-DNR cells assessed as inhibition of cell growth incubated for 72 hrs by MTS assay; type: functional, cell-based; outline: as §1
U2OS = experiment: Cytotoxicity against human U2OS cells assessed as inhibition of cell growth incubated for 72 hrs by MTS assay; type: functional, cell-based; outline: as §1
HCT 116 TP53(-/-) = experiment: Cytotoxicity against human HCT116-p53-null cells assessed as inhibition of cell growth incubated for 72 hrs by MTS assay; type: functional, cell-based; outline: as §1
CCRF-CEM = experiment: Cytotoxicity against human CCRF-CEM cells assessed as inhibition of cell growth incubated for 72 hrs by MTS assay; type: functional, cell-based; outline: as §1
K562 = experiment: Cytotoxicity against human K562 cells assessed as inhibition of cell growth incubated for 72 hrs by MTS assay; type: functional, cell-based; conditions: K562, 72 h; outline: as §1
[3] = Cytotoxicity against human MRC5 cells assessed as inhibition of cell growth incubated for 72 hrs by MTS assay; type: toxicity, cell-based; outline: as §1

Compound	pIC50 [1]	pIC50 (HCT-116)	pIC50 (A549)	IC50 at 72 h [2] [µM]	pIC50 (CEM-DNR)	pIC50 (U2OS)	pIC50 (HCT 116 TP53(-/-))	pIC50 (CCRF-CEM)	pIC50 (K562)	IC50 at 72 h [3] [µM]
CC(=O)O[C@H]1CC[C@]2(C)[C@H]3CC[C@@H]4[C@H]5[C@H](c6ccc7c(c6)C(=O)N(c6cc[nH]n6)C7=O)CC[C@]5(C(=O)O)CC[C@@]4(C)[C@]3(C)CC[C@H]2C1(C)C	4.68	4.62	4.57	30	4.59	4.58	4.52	4.73	4.53	28.3
COc1ccc(N2C(=O)c3ccc([C@@H]4CC[C@]5(COC(C)=O)CC[C@]6(C)[C@H](CC[C@@H]7[C@@]8(C)CC[C@H](OC(C)=O)C(C)(C)[C@@H]8CC[C@]76C)[C@@H]45)cc3C2=O)cc1	< 4.30	< 4.30	< 4.30	> 50	< 4.30	< 4.30	< 4.30	< 4.30	< 4.30	> 50
CC1(C)[C@@H](O)CC[C@]2(C)[C@H]3CC[C@@H]4[C@H]5[C@H](c6ccc7c(c6)C(=O)N(c6ccc(C#N)cc6)C7=O)CC[C@]5(C(=O)O)CC[C@@]4(C)[C@]3(C)CC[C@@H]12	4.90	< 4.30	< 4.30	> 50	4.56	< 4.30	< 4.30	4.70	< 4.30	> 50
COC(=O)c1cc([C@@H]2CC[C@]3(CO)CC[C@]4(C)[C@H](CC[C@@H]5[C@@]6(C)CC[C@H](O)C(C)(C)[C@@H]6CC[C@]54C)[C@@H]23)cc(-c2ccccc2)c1C(=O)OC	< 4.30	< 4.30	< 4.30	> 50	< 4.30	< 4.30	< 4.30	< 4.30	< 4.30	> 50
COc1ccc(N2C(=O)c3cc([C@@H]4CC[C@]5(C(=O)O)CC[C@]6(C)[C@H](CC[C@@H]7[C@@]8(C)CC[C@H](O)C(C)(C)[C@@H]8CC[C@]76C)[C@@H]45)cc(-c4ccccc4)c3C2=O)cc1	4.56	< 4.30	< 4.30	> 50	< 4.30	< 4.30	< 4.30	4.87	< 4.30	> 50
COC(=O)c1cc([C@@H]2CC[C@]3(C(=O)O)CC[C@]4(C)[C@H](CC[C@@H]5[C@@]6(C)CC[C@H](O)C(C)(C)[C@@H]6CC[C@]54C)[C@@H]23)cc(C)c1C(=O)OC	5.14	4.79	4.98	33	5.17	4.72	4.79	4.85	4.92	32.4
CC(=O)OC[C@]12CC[C@@H](c3cc4c(c(-c5ccccc5)c3)C(=O)NC4=O)[C@@H]1[C@H]1CC[C@@H]3[C@@]4(C)CC[C@H](OC(C)=O)C(C)(C)[C@@H]4CC[C@@]3(C)[C@]1(C)CC2	< 4.30	< 4.30	< 4.30	> 50	< 4.30	< 4.30	< 4.30	< 4.30	< 4.30	> 50
CC1(C)[C@@H](O)CC[C@]2(C)[C@H]3CC[C@@H]4[C@H]5[C@H](c6ccc7c(c6)C(=O)NC7=O)CC[C@]5(C(=O)O)CC[C@@]4(C)[C@]3(C)CC[C@@H]12	4.76	4.51	4.58	> 50	4.68	4.41	4.46	4.58	4.45	> 50
CC(=O)Nc1ccc(N2C(=O)c3ccc([C@@H]4CC[C@]5(C(=O)O)CC[C@]6(C)[C@H](CC[C@@H]7[C@@]8(C)CC[C@H](OC(C)=O)C(C)(C)[C@@H]8CC[C@]76C)[C@@H]45)cc3C2=O)cc1	4.74	4.61	4.57	31.2	4.68	4.61	4.53	4.78	4.57	19.8
COc1ccc(N2C(=O)c3ccc([C@@H]4CC[C@]5(C(=O)O)CC[C@]6(C)[C@H](CC[C@@H]7[C@@]8(C)CC[C@H](O)C(C)(C)[C@@H]8CC[C@]76C)[C@@H]45)cc3C2=O)cc1	5.27	< 4.30	4.55	> 50	5.01	4.56	< 4.30	4.95	< 4.30	> 50
CC(=O)Nc1ccc(N2C(=O)c3cc([C@@H]4CC[C@]5(C(=O)O)CC[C@]6(C)[C@H](CC[C@@H]7[C@@]8(C)CC[C@H](OC(C)=O)C(C)(C)[C@@H]8CC[C@]76C)[C@@H]45)cc(-c4ccccc4)c3C2=O)cc1	< 4.30	4.78	4.46	> 50	< 4.30	4.73	4.55	5.09	4.55	33.7
CC1(C)[C@@H](O)CC[C@]2(C)[C@H]3CC[C@@H]4[C@H]5[C@H](c6ccc(C(=O)O)c(C(=O)O)c6)CC[C@]5(C(=O)O)CC[C@@]4(C)[C@]3(C)CC[C@@H]12	< 4.30	< 4.30	< 4.30	> 50	< 4.30	< 4.30	< 4.30	< 4.30	< 4.30	> 50
CC(=O)OC[C@]12CC[C@@H](c3ccc4c(c3)C(=O)NC4=O)[C@@H]1[C@H]1CC[C@@H]3[C@@]4(C)CC[C@H](OC(C)=O)C(C)(C)[C@@H]4CC[C@@]3(C)[C@]1(C)CC2	< 4.30	< 4.30	< 4.30	> 50	< 4.30	< 4.30	< 4.30	< 4.30	< 4.30	> 50
CC1(C)[C@@H](O)CC[C@]2(C)[C@H]3CC[C@@H]4[C@H]5[C@H](c6ccc(C#N)c(C#N)c6)CC[C@]5(C(=O)O)CC[C@@]4(C)[C@]3(C)CC[C@@H]12	5.29	4.62	4.70	35.5	5.28	4.70	4.50	5.23	4.52	25.3
COC(=O)c1ccc([C@@H]2CC[C@]3(C(=O)O)CC[C@]4(C)[C@H](CC[C@@H]5[C@@]6(C)CC[C@H](O)C(C)(C)[C@@H]6CC[C@]54C)[C@@H]23)cc1C(=O)OC	4.94	4.78	4.96	31.1	4.94	4.71	4.79	4.85	4.86	25.3
COc1ccc(N2C(=O)c3ccc([C@@H]4CC[C@]5(CO)CC[C@]6(C)[C@H](CC[C@@H]7[C@@]8(C)CC[C@H](OC(C)=O)C(C)(C)[C@@H]8CC[C@]76C)[C@@H]45)cc3C2=O)cc1	< 4.30	< 4.30	< 4.30	> 50	< 4.30	< 4.30	< 4.30	< 4.30	< 4.30	> 50
COC(=O)c1cc([C@@H]2CC[C@]3(C(=O)O)CC[C@]4(C)[C@H](CC[C@@H]5[C@@]6(C)CC[C@H](O)C(C)(C)[C@@H]6CC[C@]54C)[C@@H]23)cc(-c2ccccc2)c1C(=O)OC	5.36	5.26	5.35	36.3	5.31	5.00	5.21	5.20	5.21	30.2
